# Data taken from article PMC4843813 (ACS chemical biology, 2015).
# Legend:
# human red blood cells [1] = assay: ATP release from red blood cells; type: cell-based; settings: 5 μM peptide, human RBCs, 37 °C, ATPLite kit on supernatant
# human red blood cells [2] = assay: micro-RNA mir-16 release from red blood cells; type: cell-based; settings: pH 5.4; 5 μM peptide, human RBCs, 37 °C, mir-16 by stem-loop qPCR on supernatant
# [3] = Sedimentation equilibrium analytical ultracentrifugation in aqueous buffer; type: physicochemical; settings: for apparent MW, AUC single-species fit: 150 mM NaCl, 25 °C, 35-50 krpm, global fit; for apparent MW, AUC single-species fit / aggregation state (apparent MW/peptide MW), AUC / –log(Kdissociation), monomer–hexamer equilibrium, AUC: 100 μM peptide; for –log(Kdissociation), monomer–hexamer equilibrium, AUC: error = SD of fit
# [4] = Size-exclusion chromatography, association state in aqueous buffer; type: physicochemical; settings: for apparent molecular weight, SEC: 150 mM NaCl, Superdex 75, 25 °C, 100 μM peptide
# [5] = Circular dichroism thermal denaturation; type: physicochemical; settings: for [PSPF-EKG] at 50% folded and 300 K: calculated from the CD fit; for Tm of thermal denaturation by CD: reference concentration 4 μM
# [6] = AUC self-association in C-14 betaine micelles; type: physicochemical; settings: 8 mM C-14 betaine, pH 7.4 and 5.5, peptide/betaine 1:50, 1:100, 1:200
# Outline: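 Sedimentation equilibrium run at 25 °C at 35, 40, 45 and 50 krpm. Test compound was dissolved in C-14 betaine micelles in 150 mM NaCl and 50 mM sodium phosphate. D2O was added to match micelle density: 17% at pH 7.4 and 22% at pH 5.5. Data were fitted by single-species and monomer–trimer equilibrium models.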
Substance,"% ATP at 5 μM, RBC lysis assay (human red blood cells [1]; pH 5.4)","% ATP at 5 μM, RBC lysis assay (human red blood cells [1]; pH 7.5)","% miRNA at 5 μM, RBC lysis assay (human red blood cells [2])",other results
WSDLAKA LSDLAKA LSDLAKA LSDLAKA [PSPF-DKA],5.79 % relative to Triton X-100 controls,4.64 % relative to Triton X-100 controls,0.79 % relative to Triton X-100 controls,
WSDLAKG LSDLAKG LSDLAKG LSDLAKG [PSPF-DKG],24.1 % relative to Triton X-100 controls,7.54 % relative to Triton X-100 controls,7.47 % relative to Triton X-100 controls,"apparent MW, AUC single-species fit ([3]; pH 5.5, 50 mM MES): 24 000 Da; association state n suggested by AUC single-species fitting ([3]; pH 7.4): 6; apparent MW, AUC single-species fit ([3]; pH 7.4, 50 mM Tris): 17 000 Da; aggregation state (apparent MW/peptide MW), AUC ([3]; pH 7.4): 6.0; –log(Kdissociation), monomer–hexamer equilibrium, AUC ([3]; pH 7.4): 28.7 ± 0.4; aggregation state n (apparent MW fold over single peptide MW), SEC ([4]; pH 5.5): only a poorly defined peak"
WSDLAQA LSDLAQA LSDLAQA LSDLAQA [PSPF-DQA],,3.81 % relative to Triton X-100 controls,,
WSDLAQG LSDLAQG LSDLAQG LSDLAQG [PSPF-DQG],8.61 % relative to Triton X-100 controls,3.21 % relative to Triton X-100 controls,0.16 % relative to Triton X-100 controls,
WSELAKA LSELAKA LSELAKA LSELAKA [PSPF-EKA],3.66 % relative to Triton X-100 controls,2.02 % relative to Triton X-100 controls,0.21 % relative to Triton X-100 controls,
WSELAKG LSELAKG LSELAKG LSELAKG [PSPF-EKG],27.3 % relative to Triton X-100 controls,3.38 % relative to Triton X-100 controls,,"decrease of Tm from pH 7.4 to pH 5.5 ([5]; CD thermal denaturation): 5.6 K; [PSPF-EKG] at 50% folded and 300 K ([5]; pH 5.5): 0.31 µM; Tm of thermal denaturation by CD ([5]; pH 5.5): 333.4 ± 0.1 K; [PSPF-EKG] at 50% folded and 300 K ([5]; pH 7.4): 0.14 µM; Tm of thermal denaturation by CD ([5]; pH 7.4): 339.0 ± 0.1 K; increase of free energy of the helical bundle as pH decreases from 7.4 to 5.5 ([3]; AUC): 0.7 kcal/mol peptide; association state n suggested by AUC single-species fitting ([3]; pH 5.5): 6; apparent MW, AUC single-species fit ([3]; pH 5.5, 50 mM MES): 16 000 Da; aggregation state (apparent MW/peptide MW), AUC ([3]; pH 5.5): 5.5; –log(Kdissociation), monomer–hexamer equilibrium, AUC ([3]; pH 5.5): 24.8 ± 0.1; association state n suggested by AUC single-species fitting ([3]; pH 7.4): 6; apparent MW, AUC single-species fit ([3]; pH 7.4, 50 mM Tris): 18 000 Da; aggregation state (apparent MW/peptide MW), AUC ([3]; pH 7.4): 6.2; –log(Kdissociation), monomer–hexamer equilibrium, AUC ([3]; pH 7.4): 28.0 ± 0.4; self-association in detergent micelles [6]: weakly associates in detergent micelles; apparent molecular weight, SEC ([4]; pH 5.5, 50 mM MES): 15 000 Da; apparent molecular weight, SEC ([4]; pH 7.4, 50 mM Tris): 19 000 Da"
WSELAQA LSELAQA LSELAQA LSELAQA [PSPF-EQA],3.61 % relative to Triton X-100 controls,3.69 % relative to Triton X-100 controls,0.02 % relative to Triton X-100 controls,
WSELAQG LSELAQG LSELAQG LSELAQG [PSPF-EQG],9.52 % relative to Triton X-100 controls,3.36 % relative to Triton X-100 controls,2.64 % relative to Triton X-100 controls,
WSHLAKA LSHLAKA LSHLAKA LSHLAKA [PSPF-HKA],5.7 % relative to Triton X-100 controls,0.93 % relative to Triton X-100 controls,0.02 % relative to Triton X-100 controls,
WSHLAKG LSHLAKG LSHLAKG LSHLAKG [PSPF-HKG],,32.1 % relative to Triton X-100 controls,0.44 % relative to Triton X-100 controls,
WSHLAQA LSHLAQA LSHLAQA LSHLAQA [PSPF-HQA],,6.17 % relative to Triton X-100 controls,1.43 % relative to Triton X-100 controls,
WSHLAQG LSHLAQG LSHLAQG LSHLAQG [PSPF-HQG],,5.69 % relative to Triton X-100 controls,0.64 % relative to Triton X-100 controls,
